Results from ChEMBL document CHEMBL1671813, “Discovery of potent competitive antagonists and positive modulators of the P2X2 receptor” (J Med Chem, 2011).
Active and inactive are the calls of the source. The calls are words filed in the database; no cut-off is given here.

Experiments:
P2Y purinoceptor 2 = P2Y purinoceptor 2 (Homo sapiens, UniProt P41231); assay: Antagonist activity against human P2Y2 receptor expressed in 1321N1 astrocytoma cells by calcium mobilization assay; type: functional, cell-based
In short: (§1)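 Astrocytoma cell lines stably transfected with human P2Y2, human P2Y4 or rat P2Y6 receptor. Inhibition of receptor-mediated intracellular calcium mobilization was measured.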

P2X purinoceptor 2 [1] = biological target: T1, P2X purinoceptor 2 (Rattus norvegicus, UniProt P49653); assay: Positive modulator activity against rat P2X2 receptor expressed in Xenopus laevis oocyte assessed as maximum ATP-induced inward current by two-electrode voltage-clamp electrophysiology in presence of 10 uM ATP
T1 sequence (P49653 whole entry): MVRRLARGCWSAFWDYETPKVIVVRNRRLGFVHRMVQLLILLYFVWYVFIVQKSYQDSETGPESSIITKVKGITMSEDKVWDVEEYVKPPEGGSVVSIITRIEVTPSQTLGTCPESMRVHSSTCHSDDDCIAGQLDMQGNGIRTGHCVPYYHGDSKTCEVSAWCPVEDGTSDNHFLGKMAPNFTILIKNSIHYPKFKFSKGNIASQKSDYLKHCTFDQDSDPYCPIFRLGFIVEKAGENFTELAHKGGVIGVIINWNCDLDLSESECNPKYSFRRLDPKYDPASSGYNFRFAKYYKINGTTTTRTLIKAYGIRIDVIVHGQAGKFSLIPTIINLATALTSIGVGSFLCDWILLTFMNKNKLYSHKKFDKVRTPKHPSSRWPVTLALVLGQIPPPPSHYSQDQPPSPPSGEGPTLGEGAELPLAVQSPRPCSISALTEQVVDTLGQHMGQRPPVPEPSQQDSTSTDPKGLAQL

[2] = biological target: T2, P2X purinoceptor 2 (Rattus norvegicus) (UniProt P49653); assay: Antagonist activity against rat P2X2 receptor expressed in Xenopus laevis oocyte assessed as maximum current amplitude by two-electrode voltage-clamp electrophysiology; type: functional
T2 sequence (whole entry): T1 sequence (P49653 whole entry)
In short: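 Rat P2X2-expressing oocytes were voltage-clamped in Mg-ORi. Test compound at 100 nM was coapplied with 10 μM ATP. Current amplitude was expressed as a percentage of the current elicited by ATP alone (set at 100%).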

[3] = biological target: T2, P2X purinoceptor 2 (Rattus norvegicus); assay: Antagonist activity against rat P2X2 receptor expressed in Xenopus laevis oocyte assessed as potentiation of ATP-induced inward current at 100 nM by two-electrode voltage-clamp electrophysiology
[4] = biological target: P2Y purinoceptor 6 (Rattus norvegicus) (UniProt Q63371); assay: Antagonist activity against rat P2Y6 receptor expressed in 1321N1 astrocytoma cells by calcium mobilization assay
P2X purinoceptor 4 = biological target: T3, P2X purinoceptor 4 (Rattus norvegicus, UniProt P51577); assay: Antagonist activity against rat P2X4 receptor expressed in Xenopus laevis oocyte assessed as inhibition of ATP-induced inward current by two-electrode voltage-clamp electrophysiology
T3 sequence (P51577 whole entry): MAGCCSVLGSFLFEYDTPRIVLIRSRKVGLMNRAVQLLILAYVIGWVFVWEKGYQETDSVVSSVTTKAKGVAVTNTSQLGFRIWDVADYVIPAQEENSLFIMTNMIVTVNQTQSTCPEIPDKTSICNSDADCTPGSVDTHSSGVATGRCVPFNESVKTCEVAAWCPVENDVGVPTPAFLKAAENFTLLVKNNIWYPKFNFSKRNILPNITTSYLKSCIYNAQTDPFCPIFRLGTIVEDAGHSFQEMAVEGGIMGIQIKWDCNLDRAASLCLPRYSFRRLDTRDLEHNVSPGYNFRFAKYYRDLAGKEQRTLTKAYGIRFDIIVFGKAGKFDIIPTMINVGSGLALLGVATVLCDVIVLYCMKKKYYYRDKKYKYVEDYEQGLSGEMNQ

P2Y purinoceptor 4 = P2Y purinoceptor 4 (Homo sapiens, UniProt P51582); assay: Antagonist activity against human P2Y4 receptor expressed in 1321N1 astrocytoma cells by calcium mobilization assay; type: functional, cell-based; in short: as §1
P2X purinoceptor 2 [5] = biological target: T1, P2X purinoceptor 2; assay: Antagonist activity against rat P2X2 receptor expressed in Xenopus laevis oocyte assessed as inhibition of ATP-induced inward current by two-electrode voltage-clamp electrophysiology
P2Y purinoceptor 12 = P2Y purinoceptor 12 (Homo sapiens, UniProt Q9H244); assay: Displacement of [3H]PSB0413 from human platelet P2Y12 receptor
P2X purinoceptor 2 [6] = biological target: T1, P2X purinoceptor 2; assay: Antagonist activity against rat P2X2 receptor expressed in Xenopus laevis oocyte assessed as inhibition of […] inward current by two-electrode voltage-clamp electrophysiology; type: functional
In short: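 Rat P2X2 or P2X4 cRNA was injected into collagenase-defolliculated Xenopus oocytes, which were kept at 19°C in ORi. Two-electrode voltage clamp was run 2-3 days later with perfusion in calcium-free Mg-ORi. 10 μM ATP was applied until steady-state current, then coapplied with incrementally larger test concentrations, with ATP-alone washout between. Inhibition was taken from the stationary current ratio, and IC50 from a Hill fit to pooled data.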

[7] = Selectivity ratio of IC50 for rat P2X2 receptor to IC50 for rat P2X3 receptor
[8] = Selectivity ratio of IC50 for rat P2X2 receptor to IC50 for rat P2X4 receptor
P2X purinoceptor 3 = biological target: T4, P2X purinoceptor 3 (Rattus norvegicus, UniProt P49654); assay: Antagonist activity against rat P2X3 receptor expressed in Xenopus laevis oocyte assessed as inhibition of alpha, beta-meATP-induced inward current by two-electrode voltage-clamp electrophysiology; type: functional
T4 sequence (P49654 whole entry): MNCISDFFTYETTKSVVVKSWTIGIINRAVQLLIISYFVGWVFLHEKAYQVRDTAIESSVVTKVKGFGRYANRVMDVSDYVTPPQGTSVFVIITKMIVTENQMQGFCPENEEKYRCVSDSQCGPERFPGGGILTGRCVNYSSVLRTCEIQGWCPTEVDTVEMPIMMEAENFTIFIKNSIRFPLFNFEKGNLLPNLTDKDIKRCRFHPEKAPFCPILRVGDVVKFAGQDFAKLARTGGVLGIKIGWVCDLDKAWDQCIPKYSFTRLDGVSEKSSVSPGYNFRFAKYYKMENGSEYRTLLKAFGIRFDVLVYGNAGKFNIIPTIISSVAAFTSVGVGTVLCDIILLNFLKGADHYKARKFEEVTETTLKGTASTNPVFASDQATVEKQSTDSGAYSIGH

P2X2/P2X3 receptor = biological target: T5, P2X2/P2X3 receptor (Rattus norvegicus, UniProt P49653+P49654); assay: Antagonist activity against rat P2X2/3 receptor expressed in Xenopus laevis oocyte assessed as inhibition of alpha, beta-meATP-induced inward current by two-electrode voltage-clamp electrophysiology; type: functional
T5 sequence (P49653 whole entry): T1 sequence (P49653 whole entry)
T5 sequence (P49654 whole entry): T4 sequence (P49654 whole entry)
In short: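 Heteromer formed by injecting rP2X2 and rP2X3 cRNA at 1:2 (w/w). Agonist 1 μM α,β-meATP, applied repeatedly to keep homomeric P2X3 desensitized. Same steady-state coapplication protocol in Ca-free Mg-ORi. IC50 from a Hill fit to pooled data from 5-7 experiments.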

[9] = Selectivity ratio of IC50 for rat P2X2 receptor to IC50 for rat P2X7 receptor
P2X purinoceptor 7 = biological target: T6, P2X purinoceptor 7 (Rattus norvegicus, UniProt Q64663); assay: Antagonist activity against rat P2X7 receptor expressed in Xenopus laevis oocyte assessed as inhibition of […] inward current by two-electrode voltage-clamp electrophysiology; type: functional
T6 sequence (Q64663 whole entry): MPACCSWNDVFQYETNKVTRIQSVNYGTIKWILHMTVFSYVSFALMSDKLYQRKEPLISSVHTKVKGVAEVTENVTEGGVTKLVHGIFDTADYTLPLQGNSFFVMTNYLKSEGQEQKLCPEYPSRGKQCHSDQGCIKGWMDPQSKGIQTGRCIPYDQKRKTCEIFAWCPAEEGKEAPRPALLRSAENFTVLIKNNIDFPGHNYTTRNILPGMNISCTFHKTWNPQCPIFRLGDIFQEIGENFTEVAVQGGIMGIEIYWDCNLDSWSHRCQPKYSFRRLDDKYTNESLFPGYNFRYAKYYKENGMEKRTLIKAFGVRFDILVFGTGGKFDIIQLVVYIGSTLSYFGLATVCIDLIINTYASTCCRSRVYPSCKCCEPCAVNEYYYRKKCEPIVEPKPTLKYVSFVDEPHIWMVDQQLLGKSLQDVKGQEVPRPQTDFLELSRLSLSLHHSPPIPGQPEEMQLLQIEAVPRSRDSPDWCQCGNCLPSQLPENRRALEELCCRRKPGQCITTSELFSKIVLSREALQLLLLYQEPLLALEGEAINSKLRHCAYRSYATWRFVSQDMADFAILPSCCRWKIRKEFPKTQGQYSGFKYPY

[10] = Selectivity ratio of IC50 for rat P2X2 receptor to IC50 for rat P2X1 receptor
P2X purinoceptor 1 = biological target: T7, P2X purinoceptor 1 (Rattus norvegicus, UniProt P47824); assay: Antagonist activity against rat P2X1 receptor expressed in Xenopus laevis oocyte assessed as inhibition of alpha, beta-meATP-induced inward current by two-electrode voltage-clamp electrophysiology; type: functional
T7 sequence (P47824 whole entry): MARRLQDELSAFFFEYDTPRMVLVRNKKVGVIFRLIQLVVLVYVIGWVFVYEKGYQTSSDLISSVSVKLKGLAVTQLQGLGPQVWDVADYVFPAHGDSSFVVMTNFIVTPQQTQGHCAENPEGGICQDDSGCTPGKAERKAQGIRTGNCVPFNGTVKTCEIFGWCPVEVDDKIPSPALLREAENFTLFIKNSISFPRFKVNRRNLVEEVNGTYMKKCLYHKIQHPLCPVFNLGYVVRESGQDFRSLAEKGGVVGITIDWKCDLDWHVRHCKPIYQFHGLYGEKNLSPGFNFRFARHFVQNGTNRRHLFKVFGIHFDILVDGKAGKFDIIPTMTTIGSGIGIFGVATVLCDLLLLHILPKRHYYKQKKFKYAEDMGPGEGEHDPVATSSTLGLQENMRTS

[11] = Selectivity ratio of IC50 for rat P2X2 receptor to IC50 for rat P2X2/3 receptor

Sequence of P2Y purinoceptor 4 (P51582 whole entry): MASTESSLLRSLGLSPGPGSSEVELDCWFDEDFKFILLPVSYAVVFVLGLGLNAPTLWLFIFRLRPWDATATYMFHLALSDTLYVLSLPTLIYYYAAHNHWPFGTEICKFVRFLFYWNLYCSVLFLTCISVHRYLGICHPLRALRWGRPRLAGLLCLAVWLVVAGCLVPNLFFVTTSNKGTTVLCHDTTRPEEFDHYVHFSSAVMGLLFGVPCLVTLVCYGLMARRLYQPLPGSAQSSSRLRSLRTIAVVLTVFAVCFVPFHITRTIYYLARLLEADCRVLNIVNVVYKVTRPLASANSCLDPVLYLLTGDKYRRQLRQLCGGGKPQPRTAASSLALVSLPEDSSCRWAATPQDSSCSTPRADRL
Sequence of P2Y purinoceptor 12 (Q9H244 whole entry): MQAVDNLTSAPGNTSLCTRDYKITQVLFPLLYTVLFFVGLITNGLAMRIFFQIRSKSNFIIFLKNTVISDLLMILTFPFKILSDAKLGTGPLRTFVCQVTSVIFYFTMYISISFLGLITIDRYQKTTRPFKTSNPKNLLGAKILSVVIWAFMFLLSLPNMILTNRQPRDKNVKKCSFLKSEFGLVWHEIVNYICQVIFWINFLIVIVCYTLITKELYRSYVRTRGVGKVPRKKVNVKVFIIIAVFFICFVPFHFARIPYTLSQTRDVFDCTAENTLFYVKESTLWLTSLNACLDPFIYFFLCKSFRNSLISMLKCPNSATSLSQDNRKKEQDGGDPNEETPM
Sequence of P2Y purinoceptor 2 (P41231 whole entry): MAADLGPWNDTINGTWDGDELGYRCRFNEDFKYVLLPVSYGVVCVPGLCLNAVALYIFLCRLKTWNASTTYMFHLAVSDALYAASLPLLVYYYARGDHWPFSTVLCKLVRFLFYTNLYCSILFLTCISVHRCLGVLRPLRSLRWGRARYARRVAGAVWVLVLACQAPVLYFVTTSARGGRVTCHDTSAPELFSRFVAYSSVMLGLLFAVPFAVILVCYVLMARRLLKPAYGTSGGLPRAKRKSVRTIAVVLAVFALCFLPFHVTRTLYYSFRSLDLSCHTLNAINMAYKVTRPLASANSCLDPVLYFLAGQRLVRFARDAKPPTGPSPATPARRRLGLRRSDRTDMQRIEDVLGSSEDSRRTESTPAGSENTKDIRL

Structure (SMILES)	IC50 (P2Y purinoceptor 2)	IC50 [4]	IC50 (P2X purinoceptor 4)	IC50 (P2Y purinoceptor 4)	Ki (P2Y purinoceptor 12)	IC50 (P2X purinoceptor 2 [5])	IC50 (P2X purinoceptor 2 [6])	also measured
Nc1c(S(=O)(=O)O)cc(Nc2cccc(Oc3ccccc3)c2)c2c1C(=O)c1ccccc1C2=O	10 µM	4.56 µM						EC50 (P2X purinoceptor 2 [1]): 0.489 µM; Activity [2]: Active; potentiation % [3]: 132%
Nc1c(S(=O)(=O)O)cc(Nc2cccc(Cc3ccccc3)c2)c2c1C(=O)c1ccccc1C2=O	> 10 µM	> 10 µM		> 10 µM				potentiation % [3]: 120%
Nc1c(S(=O)(=O)O)cc(Nc2ccc(Nc3nc(Cl)nc(Nc4cccc(S(=O)(=O)O)c4)n3)c(S(=O)(=O)O)c2)c2c1C(=O)c1ccccc1C2=O [RB 2]		4.34 µM			0.68 µM	4 µM	39.8 µM	
Nc1c(S(=O)(=O)O)cc(Nc2ccc(S(=O)(=O)O)c(Nc3nc(Cl)nc(Cl)n3)c2)c2c1C(=O)c1ccccc1C2=O	10 µM	> 10 µM	> 10 µM	> 10 µM		0.079 µM		IC50 [7]: 0.0053 µM; IC50 [8]: > 0.12 µM; IC50 (P2X purinoceptor 3): 0.494 µM; IC50 (P2X2/P2X3 receptor): 1.04 µM; IC50 [9]: > 0.12 µM; IC50 (P2X purinoceptor 7): > 10 µM; IC50 [10]: 0.0062 µM; IC50 (P2X purinoceptor 1): 0.422 µM; IC50 [11]: 0.0132 µM
Nc1ncnc2c1ncn2[C@@H]1O[C@H](COP(=O)(O)OP(=O)(O)OP(=O)(O)O)[C@H]2OC3(O[C@H]21)C([N+](=O)[O-])=CC(=[N+]([O-])[O-])C=C3[N+](=O)[O-] (stereo partly drawn) [TNP-ATP SODIUM]						4 µM	39.8 µM	
Cc1cc(/N=N/c2ccc(S(=O)(=O)O)cc2S(=O)(=O)O)c(COP(=O)(O)O)c(C=O)c1O						4 µM	39.8 µM	

The next lines start with results.

IC50 (P2Y purinoceptor 2)	IC50 [4]	IC50 (P2X purinoceptor 4)	IC50 (P2Y purinoceptor 4)	Ki (P2Y purinoceptor 12)	Structure (SMILES)	IC50 (P2X purinoceptor 2 [5])	IC50 (P2X purinoceptor 2 [6])	also measured
10 µM	> 10 µM	> 10 µM	10 µM	10 µM	COc1cccc(Nc2cc(S(=O)(=O)O)c(N)c3c2C(=O)c2ccccc2C3=O)c1	0.623 µM		
10 µM	3.92 µM	> 10 µM	> 10 µM	10 µM	Cc1cccc(Nc2cc(S(=O)(=O)O)c(N)c3c2C(=O)c2ccccc2C3=O)c1	0.8 µM		
